Sampled rows, rich in hits. Any-hit rate of the full collection: about 2.3%.
RAM inhibit: yeast RAM network inhibition. S. cerevisiae dse1pr::URA3 reporter, 5-FOA growth OD615, 2 d; analog-sensitive cbk1-as2 kinase mutant strain. inhibition, % at 50 µM. 1.8% of 190,000 active;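 active = inhibition above a set limit, 3 SD over mean compound inhibition, cut at about 8.4% in these data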;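 note: 0% = DMSO-only wells with no growth and 100% = 10 µM 1-NA-PP1 full growth; inhibition rescues growth on 5-FOA so higher OD means more RAM inhibition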
ABCG2 block: human ABCG2 inhibition, ABCB1 as counter-screen. IgMXP3 cells, JC-1 efflux, flow cytometry. 0.1% of 190,000 active. inhibition, % at 6.6 µM. Q9UNQ0;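 active = inhibition above 80%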;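 note: 0% = DMSO and 100% = nicardipine control wells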
Target sequence (Q9UNQ0 whole entry, looked up): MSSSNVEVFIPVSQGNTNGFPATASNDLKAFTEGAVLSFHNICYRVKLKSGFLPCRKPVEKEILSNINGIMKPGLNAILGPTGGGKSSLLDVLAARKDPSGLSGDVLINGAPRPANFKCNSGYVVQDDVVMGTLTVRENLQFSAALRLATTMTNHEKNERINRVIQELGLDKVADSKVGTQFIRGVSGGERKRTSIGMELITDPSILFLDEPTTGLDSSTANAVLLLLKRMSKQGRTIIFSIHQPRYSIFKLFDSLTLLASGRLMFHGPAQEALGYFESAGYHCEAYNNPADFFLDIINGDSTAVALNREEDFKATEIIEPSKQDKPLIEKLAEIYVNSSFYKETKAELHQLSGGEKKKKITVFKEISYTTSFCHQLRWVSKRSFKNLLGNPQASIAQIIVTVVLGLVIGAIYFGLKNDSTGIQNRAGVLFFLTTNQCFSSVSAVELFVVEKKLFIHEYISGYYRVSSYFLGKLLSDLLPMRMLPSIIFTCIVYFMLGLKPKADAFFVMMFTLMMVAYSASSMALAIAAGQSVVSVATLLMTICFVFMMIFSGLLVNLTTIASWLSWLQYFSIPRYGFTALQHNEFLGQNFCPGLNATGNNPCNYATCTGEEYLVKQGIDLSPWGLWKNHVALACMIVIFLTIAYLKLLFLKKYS
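material = IgMXP3 (ABCG2) plus far-red-tagged CCRF-Adr (ABCB1) cells | amount = 3 million cells/mL, equal mix of both lines | also added = JC-1 transporter substrate | dosing = one concentration, 6.6 µM final | schedule = 10 min at 25 °C | measured by = flow cytometric JC-1 green MFI at 530 nm | read-out basis = percent efflux inhibition, scaled nicardipine 100% to DMSO 0%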
ABCB1 inh: blocks JC-1 efflux by human ABCB1 transporter. P08183. CCRF-Adr cells, flow cytometry. inhibition, % at 6.6 µM. 0.067% of 190,000 active. AID 1326; in the data active = inhibition above about 40%;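 note: 0% = vehicle and 100% = reference inhibitor; higher value means more JC-1 retained so stronger ABCB1 efflux block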
Arbovirus anti: arbovirus infection inhibition. inhibition, % at 10 µM. arbovirus infection cell-based antiviral screen. 0.37% of 200,000 active; in the data active = inhibition above about 30%
* = called active by the depositor.

SMILES | RAM inhibit | ABCG2 block | ABCB1 inh | Arbovirus anti
CC(=O)N/N=C(\C)c1cccc(C(F)(F)F)c1 | -0.1 | 3.7 | 0.2 | -0.8
O=C(Nc1ccc(F)cc1F)c1ccc(COc2c(F)c(F)cc(F)c2F)o1 | 8.6* | 16.0 | 1.4 | -2.7
Cc1c(OCc2ccc(C(=O)O)o2)ccc2c3c(c(=O)oc12)CCC3 | 9.4* | 1.4 | 0.2 | 17.3
CCCCNC(=S)N(Cc1ccco1)Cc1cc2cc3c(cc2[nH]c1=O)OCCO3 | 8.5* | 10.6 | 1.7 | -4.1
CC(=O)c1c(C)[nH]c(C(=O)NCCN2CCC(C)CC2)c1C | 0.3 | 0.5 | 0.2 | -11.1
CCOC(=O)c1cc2cc([N+](=O)[O-])cc(OC)c2oc1=O | 0.0 | 14.9 | 0.4 | 4.2
O=C(Nc1nc2c(s1)CCCC2)c1ccc(Br)s1 | 2.5 | 2.0 | 0.4 | 37.7*
COc1cccc(-n2cnc3sc4c(c3c2=O)CCC4)c1 | 0.6 | 1.6 | 0.5 | -3.0
CCOC(=O)c1c(NC(=O)Cn2nc(C(F)F)cc2C(F)F)sc(C)c1C | 9.6* | 8.2 | 0.1 | 13.2
COc1ccc(NC(=O)Nc2ccc(CC(=O)O)cc2)cc1 | 0.2 | 3.1 | 0.8 | -5.0
COc1ccc(C(=O)c2cc(C(C)=O)c(Nc3ccccc3)s2)cc1 | 9.1* | 3.4 | 0.7 | -12.2
COc1ccc(C(=O)N/C(=C\c2cccc3ccccc23)C(=O)NCCc2c[nH]c3ccccc23)cc1OC | 8.8* | -1.0 | -0.2 | -17.3
CC(C)(C)N(Cc1ccccc1)C(=O)c1ccc(Cl)cc1[N+](=O)[O-] | 2.2 | 0.0 | 0.2 | 9.9
CCOC(=O)N/N=C/c1ccc(OCCSc2ccc(Cl)cc2)c(OCC)c1 | 4.7 | 2.4 | 0.7 | -0.5
CCOC(=O)N/N=C/c1ccc(OCCSc2ccc(Cl)cc2)c(OC)c1 | 9.9* | 19.2 | 1.3 | 1.4
O=C(CSc1nnc(-c2ccco2)n1Cc1ccco1)Nc1ccccc1 | 11.3* | 32.4 | 0.8 | 1.4
CCNC(=O)COC(=O)COc1ccc(Cl)cc1C | 0.7 | 3.1 | 0.5 | 2.6
N#Cc1c(SCC(N)=O)nsc1SCc1ccc(Cl)cc1 | 9.2* | 3.9 | 0.2 | -0.9
O=C(NCc1ccccc1)C1=C[C@H](c2ccc(Br)cc2)C[C@H](OCc2ccc(CO)cc2)O1 | 10.6* | 4.6 | 1.4 | -10.6
COc1ccc(OC)c(Cc2nnc(CCC(=O)NCc3ccsc3)o2)c1 | 0.0 | 1.7 | 0.2 | -0.5
C=CCSc1nc2c(sc3nc(C)cc(C)c32)c(=O)[nH]1 | 1.1 | 0.1 | 0.1 | 65.0*
CC(=O)c1cccc(S(=O)(=O)N(Cc2cc3cc4c(cc3[nH]c2=O)OCCO4)CC2CCCO2)c1 (stereo not drawn) | 5.8 | 7.9 | 0.5 | 1.1
Cc1cccc(N2C(=O)C(Oc3ccc(Cl)cc3Cl)C2C=O)c1C (stereo not drawn) | 3.8 | 6.9 | 2.6 | -19.8
COc1cc(NC(=O)Cc2ccccc2OC)cc(OC)c1 | -0.3 | 2.7 | 0.2 | -3.1
Nc1nc(-c2ccc(Cl)cc2)nn1C(=O)c1cccs1 | 0.8 | 1.5 | 0.2 | 19.2
SMILES | RAM inhibit | ABCG2 block | ABCB1 inh | Arbovirus anti
Cc1[nH]c2ccccc2c1/C=N/Nc1ccccc1[N+](=O)[O-] | 8.8* | -2.7 | -0.8 | 7.0
Cc1ccccc1OCCn1nc(C(=O)O)c2ccccc2c1=O | 0.7 | 1.4 | 0.3 | 0.9
O=C(Nc1ccccc1)C1=C[C@@H](c2ccccc2)C[C@@H](OCc2ccc(CO)cc2)O1 | 9.9* | 7.8 | 1.3 | -12.4
C=CCn1c(SCc2ccccc2)nc2scc(-c3ccc(C)o3)c2c1=O | 10.9* | 0.4 | 0.0 | -3.4
O=C(CN1CCCC1=O)NC1C2CC3CC(C2)CC1C3 (stereo not drawn) | 0.9 | 3.2 | 0.0 | 5.2
COc1cc(/C=C2\SC(=O)N(CCN)C2=O)ccc1OS(=O)(=O)c1cc(C)ccc1C | 8.5* | -1.2 | -0.1 | -18.5
CC(=O)c1cccc(NC(=S)NC(=O)c2ccccc2)c1 | -0.5 | 8.6 | 0.7 | -3.0
O=c1c(-c2nnc(SCc3ccc(Cl)c(Cl)c3)o2)cccn1Cc1ccccc1 | 10.6* | 3.8 | 0.7 | 2.2
Cc1ccc(C)c(SCC(=O)Nc2cc(C)nn2-c2ccc(F)cc2)c1 | 8.6* | 48.4 | 2.1 | 1.2
CCOC(=O)c1c(NC(=O)COC(=O)c2cc(OC)c(OC)cc2[N+](=O)[O-])sc(C)c1C | 8.6* | 6.0 | 1.5 | -13.5
O=C(CCC(=O)OCC(=O)c1ccc(-c2ccccc2)cc1)Nc1cccc2cccnc12 | 10.4* | 3.0 | 0.4 | -0.9
O=C(Nc1ccccc1)C1=C[C@@H](c2ccc(C(F)(F)F)cc2)C[C@@H](OCc2ccc(CO)cc2)O1 | 9.7* | 18.6 | 1.8 | -13.7
Cc1ccsc1C1C=C(c2cccc(Br)c2)Nc2ncnn21 (stereo not drawn) | 0.9 | 1.6 | 0.2 | -0.8
O=C(CCN1C(=O)/C(=C/c2ccccc2)SC1=S)NNC(=O)c1cccnc1 | 9.6* | -4.4 | -0.6 | -6.7
CC1=C(C(=O)OCc2ccccc2)C(c2ccccc2)NC(=O)N1CCCCCC(=O)O (stereo not drawn) | 10.3* | 0.6 | 0.6 | 6.5
Cc1ccc(SC(c2ccc(C)cc2)C(Cn2cncn2)C(=O)c2ccccc2)cc1 (stereo not drawn) | 11.4* | 5.8 | 2.2 | -22.1
CC(OC(=O)/C=C/c1ccco1)C(=O)Nc1cccc([N+](=O)[O-])c1 (stereo not drawn) | 9.0* | 26.0 | 0.6 | 2.9
Cc1ccc(NC(=O)CCC(=O)OCC(=O)c2ccc(Oc3ccc([N+](=O)[O-])cc3)cc2)cc1C | 10.6* | 1.1 | 0.3 | 5.0
O=C(NC1CCCCC1)c1ccc(CN2CCOCC2)cc1 | 2.4 | 11.8 | 0.8 | -3.2
CCOC(=O)C1=C(NC(=S)NC(=O)c2ccccc2)c2ccccc2CC1(C)CC (stereo not drawn) | 11.2* | 1.9 | 0.8 | 26.7
COc1cc(/C=N/Nc2ccccc2[N+](=O)[O-])cc(OC)c1O | 0.2 | 11.2 | 0.4 | -3.0
Cn1cnnc1Sc1ccc(/C=C(\CCC(=O)O)c2nc3ccccc3s2)cc1[N+](=O)[O-] | 3.9 | -2.0 | -0.7 | 18.7
O=C(CSc1nnc(SCc2ccccc2)s1)N/N=C/C=C\c1ccco1 | 11.1* | 1.1 | -0.1 | -0.3
CC(C)C(c1nnnn1C1CCCC1)N1CCc2ccccc21 (stereo not drawn) | 1.4 | 0.8 | 0.3 | -0.3
COc1ccc(CN2C(=O)c3ccccc3C2=O)cc1C(=O)OC(C)C(=O)NC(N)=O (stereo not drawn) | 4.7 | 3.1 | 2.4 | -3.9
NS(=O)(=O)c1cccc(NC(=O)CCSc2ccccc2Cl)c1 | 1.5 | -0.8 | -0.2 | 2.0
N#Cc1c(-c2ccccc2)nc(SCC(=O)Nc2ccccc2F)[nH]c1=O | 5.6 | -3.5 | -0.8 | 9.3
O=C(CSc1nnc(NC(=O)c2c(F)cccc2F)s1)Nc1ccc(F)cc1 | 3.2 | 0.9 | -0.1 | 36.9*
CCCCn1nnc(NC(=O)c2ccc(-c3cccc(Cl)c3)o2)n1 | 8.4* | -1.1 | -0.4 | -13.4
C#Cc1ccc([C@H]2C=C(C(=O)O)O[C@@H](OCc3ccc(CO)cc3)C2)cc1 | 2.8 | 0.4 | 0.0 | 3.4
